Data taken from ChEMBL document CHEMBL1154610, “Discovery and preclinical evaluation of [4-[[1-(3-fluorophenyl)methyl]-1H-indazol-5-ylamino]-5-methylpyrrolo[2,1-f][1,2,4]triazin-6-yl]carbamic acid, (3S)-3-morpholinylmethyl ester (BMS-599626), a selective and orally efficacious inhibitor of human epidermal growth factor receptor 1 and 2 kinases” (J Med Chem, 2009).

Legend:
[1] = Antiproliferative activity against mouse SAL2 cells after 72 hrs by MTT assay; type: functional, cell-based; conditions: SAL2, 72 h
[2] = biological target: Receptor tyrosine-protein kinase erbB-2 (Homo sapiens, UniProt P04626); experiment: Inhibition of human recombinant HER2 expressed in Sf9 cells by liquid scintillation counting
Sequence of Receptor tyrosine-protein kinase erbB-2 (P04626 whole entry): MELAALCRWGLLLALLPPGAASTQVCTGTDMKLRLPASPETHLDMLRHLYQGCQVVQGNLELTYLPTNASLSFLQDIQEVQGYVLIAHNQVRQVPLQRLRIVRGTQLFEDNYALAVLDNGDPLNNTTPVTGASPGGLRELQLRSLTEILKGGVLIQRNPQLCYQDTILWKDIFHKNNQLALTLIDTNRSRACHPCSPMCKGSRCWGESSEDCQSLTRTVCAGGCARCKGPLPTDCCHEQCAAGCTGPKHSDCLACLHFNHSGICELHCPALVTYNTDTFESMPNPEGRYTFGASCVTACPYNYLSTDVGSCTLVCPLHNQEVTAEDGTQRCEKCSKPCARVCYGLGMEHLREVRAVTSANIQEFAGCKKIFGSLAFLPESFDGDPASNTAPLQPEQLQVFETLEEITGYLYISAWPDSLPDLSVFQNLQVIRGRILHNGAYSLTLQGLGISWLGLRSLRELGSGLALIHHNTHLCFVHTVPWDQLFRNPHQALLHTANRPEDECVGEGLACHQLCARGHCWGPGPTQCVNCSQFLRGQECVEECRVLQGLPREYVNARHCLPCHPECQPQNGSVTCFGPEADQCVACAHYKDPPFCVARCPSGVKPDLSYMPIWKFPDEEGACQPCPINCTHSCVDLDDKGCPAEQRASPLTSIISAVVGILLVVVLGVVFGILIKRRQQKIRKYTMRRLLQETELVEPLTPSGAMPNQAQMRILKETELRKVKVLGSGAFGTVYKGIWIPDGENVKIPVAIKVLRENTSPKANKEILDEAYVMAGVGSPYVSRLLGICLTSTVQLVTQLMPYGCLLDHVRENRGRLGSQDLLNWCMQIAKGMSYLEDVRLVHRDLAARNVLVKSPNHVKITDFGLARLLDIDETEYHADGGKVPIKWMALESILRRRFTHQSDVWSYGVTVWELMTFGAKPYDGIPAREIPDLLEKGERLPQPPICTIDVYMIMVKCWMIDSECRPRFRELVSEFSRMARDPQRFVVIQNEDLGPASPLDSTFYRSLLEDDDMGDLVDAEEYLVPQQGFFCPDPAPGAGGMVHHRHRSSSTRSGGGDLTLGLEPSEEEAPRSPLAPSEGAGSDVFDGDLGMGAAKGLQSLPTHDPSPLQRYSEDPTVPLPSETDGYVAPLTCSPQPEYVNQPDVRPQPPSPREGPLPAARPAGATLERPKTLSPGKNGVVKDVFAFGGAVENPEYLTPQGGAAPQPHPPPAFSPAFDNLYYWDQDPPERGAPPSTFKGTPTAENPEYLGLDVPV

[3] = system: Mus musculus; experiment: Plasma concentration in BALB/c mouse at 50 mg/kg, po; type: ADME, organism-based; set-up: dose 50 mg/kg, route oral; conditions: in vivo
Procedure, shortened: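 Compound given orally at 50 mg/kg as a solution in PEG400/Tween80/water (40:10:50) to three Balb/C mice. Plasma sampled over 4 h after dosing; AUC(0-4h), Cmax and 4 h concentration reported.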

[4] = system: BT-474; experiment: Antiproliferative activity against human BT474 cells after 72 hrs by MTT assay; type: functional, cell-based; conditions: BT-474, 72 h
Procedure, shortened: (§1)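 Cell proliferation IC50 reported as the mean of three independent determinations. BT474 is a breast line (HER2+++/HER1+); A2780 serves as a HER-independent control.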

[5] = biological target: Epidermal growth factor receptor (Homo sapiens, UniProt P00533); experiment: Inhibition of human recombinant HER1 expressed in Sf9 cells by liquid scintillation counting
Sequence of Epidermal growth factor receptor (P00533 whole entry): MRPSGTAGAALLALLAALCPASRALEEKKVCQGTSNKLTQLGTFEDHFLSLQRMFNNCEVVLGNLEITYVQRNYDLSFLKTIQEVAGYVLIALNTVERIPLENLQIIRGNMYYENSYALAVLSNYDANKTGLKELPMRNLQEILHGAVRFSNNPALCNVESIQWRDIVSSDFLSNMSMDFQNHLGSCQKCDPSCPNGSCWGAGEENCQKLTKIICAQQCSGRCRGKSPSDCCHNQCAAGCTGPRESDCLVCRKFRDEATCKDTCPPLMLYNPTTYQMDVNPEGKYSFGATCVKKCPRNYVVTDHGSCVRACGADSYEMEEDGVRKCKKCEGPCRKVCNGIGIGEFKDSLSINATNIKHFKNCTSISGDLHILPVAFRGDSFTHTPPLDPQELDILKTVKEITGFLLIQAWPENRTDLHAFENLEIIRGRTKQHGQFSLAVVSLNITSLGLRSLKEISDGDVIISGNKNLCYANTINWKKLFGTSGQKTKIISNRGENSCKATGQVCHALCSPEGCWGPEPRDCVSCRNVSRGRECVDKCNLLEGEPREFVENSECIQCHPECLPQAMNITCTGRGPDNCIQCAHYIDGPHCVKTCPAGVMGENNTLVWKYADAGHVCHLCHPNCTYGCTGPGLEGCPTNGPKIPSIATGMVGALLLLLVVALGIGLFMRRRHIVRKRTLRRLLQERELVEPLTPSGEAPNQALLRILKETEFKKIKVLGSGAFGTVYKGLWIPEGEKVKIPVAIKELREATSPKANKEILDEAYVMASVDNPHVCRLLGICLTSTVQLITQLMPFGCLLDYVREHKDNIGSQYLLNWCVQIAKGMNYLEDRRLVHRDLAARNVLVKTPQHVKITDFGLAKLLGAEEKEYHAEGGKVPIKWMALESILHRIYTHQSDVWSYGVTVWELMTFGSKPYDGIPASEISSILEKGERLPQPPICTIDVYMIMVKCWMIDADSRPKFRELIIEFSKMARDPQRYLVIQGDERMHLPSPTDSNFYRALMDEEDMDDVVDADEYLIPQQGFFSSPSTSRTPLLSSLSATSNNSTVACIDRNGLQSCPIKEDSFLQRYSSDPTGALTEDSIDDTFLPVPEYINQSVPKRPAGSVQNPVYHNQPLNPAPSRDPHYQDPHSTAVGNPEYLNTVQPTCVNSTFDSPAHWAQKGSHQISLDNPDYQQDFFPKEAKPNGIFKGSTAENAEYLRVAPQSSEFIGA

[6] = AUC (0 to 4 hrs) in BALB/c mouse at 50 mg/kg, po; type: ADME, organism-based; set-up: time < 4 hr, dose 50 mg/kg, route oral; conditions: plasma
[7] = Cmax in BALB/c mouse at 50 mg/kg, po; type: ADME, organism-based; set-up: dose 50 mg/kg, route oral; conditions: in vivo
[8] = system: NCI-N87; experiment: Antiproliferative activity against human NCI-N87 cells after 72 hrs by MTT assay; type: functional, cell-based; conditions: NCI-N87, 72 h
[9] = Metabolic stability in mouse liver microsomes assessed per mg of protein at 10 uM after 10 mins; type: ADME, Microsome
Procedure, shortened: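 Mouse liver microsomes incubated with compound at 10 µM for 10 min; metabolic rate expressed as nmol/min/mg protein.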

[10] = system: A2780; experiment: Antiproliferative activity against human A2780 cells after 72 hrs by MTT assay; type: functional, cell-based; conditions: A2780, 72 h; procedure, shortened: as §1

SMILES	IC50 [1]	IC50 [2]	concentration [3]	IC50 [4]	IC50 [5]	AUC(0-t) at 4 h [6]	Cmax [7]	IC50 [8]	Stability [9]	IC50 [10]
CCC1=C2C(Nc3ccc4c(cnn4Cc4ccccc4)c3)=NC=NC2N=C1NC(=O)OCCC1CCNCC1 (centres undefined)	490 nM	37 nM	110 nM	130 nM	44 nM	0.53 µM·h	250 nM	210 nM	–	–
CCC1=C2C(Nc3ccc4c(cnn4Cc4ccccc4)c3)=NC=NC2N=C1NC(=O)OCCN1CCNCC1 (centres undefined)	250 nM	18 nM	300 nM	71 nM	21 nM	0.62 µM·h	300 nM	100 nM	0.1 nmol/min	–
CCC1=C2C(Nc3ccc4c(cnn4Cc4ccccc4)c3)=NC=NC2N=C1NC(=O)OCC1CCCCN1 (centres undefined)	250 nM	30 nM	2300 nM	470 nM	45 nM	7.2 µM·h	2300 nM	430 nM	–	4750 nM
CCC1=C2C(Nc3ccc4c(cnn4Cc4ccccc4)c3)=NC=NC2N=C1NC(=O)OCC1CCNCC1 (centres undefined)	130 nM	23 nM	260 nM	90 nM	30 nM	1.3 µM·h	450 nM	170 nM	–	–
CCc1c(NC(=O)OC[C@@H]2COCCN2)cn2ncnc(Nc3ccc4c(cnn4Cc4ccccc4)c3)c12	170 nM	21 nM	2600 nM	420 nM	33 nM	11 µM·h	3500 nM	350 nM	0.14 nmol/min	4510 nM
CCC1=C2C(Nc3ccc4c(cnn4Cc4ccccc4)c3)=NC=NC2N=C1NC(=O)OCCn1ccnc1 (centres undefined)	460 nM	44 nM	9900 nM	860 nM	40 nM	36 µM·h	9900 nM	980 nM	–	> 5000 nM
CCC1=C2C(Nc3ccc4c(cnn4Cc4ccccc4)c3)=NC=NC2N=C1NC(=O)OCCN1CCOCC1 (centres undefined)	500 nM	77 nM	4900 nM	550 nM	111 nM	29 µM·h	11000 nM	520 nM	–	–
CCC1=C2C(Nc3ccc4c(cnn4Cc4ccccc4)c3)=NC=NC2N=C1NC(=O)OCC1CCCNC1 (centres undefined)	480 nM	29 nM	1200 nM	310 nM	38 nM	3.6 µM·h	1200 nM	320 nM	–	3900 nM
CCC1=C2C(Nc3ccc4c(cnn4Cc4ccccc4)c3)=NC=NC2N=C1NC(=O)OCCN1CCCCC1 (centres undefined)	380 nM	28 nM	1300 nM	310 nM	38 nM	5.5 µM·h	1700 nM	390 nM	0.27 nmol/min	–
CCC1=C2C(Nc3ccc4c(cnn4Cc4ccccc4)c3)=NC=NC2N=C1NC(=O)O[C@H]1CC[C@@](C)(N)CC1 (some centres undefined)	370 nM	20 nM	460 nM	130 nM	19 nM	1.76 µM·h	480 nM	170 nM	0.02 nmol/min	5220 nM
CCC1=C2C(Nc3ccc4c(cnn4Cc4cccc(F)c4)c3)=NC=NC2N=C1NC(=O)OC[C@@H]1COCCN1 (some centres undefined)	230 nM	22 nM	5100 nM	190 nM	23 nM	16.2 µM·h	5100 nM	340 nM	0.01 nmol/min	8070 nM
